# Results published in article PMC4111403 (Journal of Medicinal Chemistry, 2014).
# Legend:
# [1] = tested on: acetylated α-tubulin (AcTub) in QBI293 cells; test: QBI293 cell AcTub; assay type: cell-based; conditions: for activity in AcTub assay: 1 μM; for increase of cellular AcTub (words, Figure 2): compared with 1
# Method in brief: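 QBI293 cells are an HEK293 derivative. Tubulin acetylation, which occurs on polymerized tubulin, serves as the cellular read-out of MT stabilization. Test compounds were run at 0.1 or 1 μM. AcTub was expressed relative to vehicle-treated cells and to a 0.1 μM reference MT-stabilizer positive control. Significance was assessed by two-tailed t-test.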
# Pgp transporter = conditions: cited from earlier work
# [2] = tested on: acetylated α-tubulin (AcTub) in QBI293 cells; conditions: 50–500 nM concentrations ref 8; cited from earlier work
# [3] = tested on: AcTub levels in brain homogenates; conditions: single ip injection 1–6 mg/kg, mice ref 4; cited from earlier work
# [4] = 16 h brain and plasma PK study after ip dosing; assay type: in vivo, CD1 mice; conditions: for brain penetration / BBB permeability: mouse, ip dosing; for half-life: CD1, mouse, ip, 5 mg/kg
# Method in brief: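 2-month-old CD1 mice (20 g average). Plasma from EDTA-collected blood spun 4500g, 10 min, 4 °C; brain hemispheres sonicated in 10 mM ammonium acetate pH 5.7 (1:2 w/v). Acetonitrile-precipitated supernatants quantified by LC–MS/MS (positive ESI, MRM) against spiked-matrix standards 0.005–5 μM.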
# [5] = tested on: Pgp-expressing cancer cell lines; conditions: cited from earlier work
# human Pgp = human Pgp (Homo sapiens, UniProt P08183); test: Pgp-interaction assay; assay type: cell-based; conditions: NCI/ADR-RES cells
# QBI293 cells = test: AcTub immunofluorescence of QBI293 cells; assay type: cell-based; conditions: 4 h incubation; 2 at 100 nM, colchicine at 1 μM
# β-tubulin = β-tubulin ref 28; cited from earlier work
# [6] = tested on: AcTub levels in brain homogenates; test: Brain pharmacodynamic effect: AcTub levels in brain homogenates; assay type: in vivo, WT mice; conditions: 1 mg/kg daily ip for 4 or 6 days, n = 3
# [7] = Brain and plasma levels 2 h after oral administration; assay type: in vivo, mice; conditions: 2 h after oral administration of 10 mg/kg
# Method in brief: (§1)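 Dosing in 2-month-old CD1 mice (20 g average). Brain hemispheres homogenized by sonication in 10 mM ammonium acetate pH 5.7 (1:2 w/v); plasma from EDTA blood centrifuged 4500g, 10 min, 4 °C. Samples precipitated with acetonitrile, spun 15 000g, then analysed by UPLC–MS/MS with positive ESI and MRM. Quantified against brain- and plasma-matrix standard curves spanning 0.005–5 μM.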
# [8] = Unbound fraction in brain homogenate by equilibrium dialysis; assay type: in vitro ADME; conditions: ratio of brain Fu values
# tau transgenic (Tg) mice = conditions: tau Tg mice with brain stem and spinal cord tau pathology ref 5; cited from earlier work
# [9] = Brain and plasma compound concentration 1 h after ip injection; assay type: in vivo, CD1 mice; conditions: 1 h after ip injection of 5 mg/kg, mouse
# Method in brief: as §1
# Sequence of human Pgp (P08183 whole entry): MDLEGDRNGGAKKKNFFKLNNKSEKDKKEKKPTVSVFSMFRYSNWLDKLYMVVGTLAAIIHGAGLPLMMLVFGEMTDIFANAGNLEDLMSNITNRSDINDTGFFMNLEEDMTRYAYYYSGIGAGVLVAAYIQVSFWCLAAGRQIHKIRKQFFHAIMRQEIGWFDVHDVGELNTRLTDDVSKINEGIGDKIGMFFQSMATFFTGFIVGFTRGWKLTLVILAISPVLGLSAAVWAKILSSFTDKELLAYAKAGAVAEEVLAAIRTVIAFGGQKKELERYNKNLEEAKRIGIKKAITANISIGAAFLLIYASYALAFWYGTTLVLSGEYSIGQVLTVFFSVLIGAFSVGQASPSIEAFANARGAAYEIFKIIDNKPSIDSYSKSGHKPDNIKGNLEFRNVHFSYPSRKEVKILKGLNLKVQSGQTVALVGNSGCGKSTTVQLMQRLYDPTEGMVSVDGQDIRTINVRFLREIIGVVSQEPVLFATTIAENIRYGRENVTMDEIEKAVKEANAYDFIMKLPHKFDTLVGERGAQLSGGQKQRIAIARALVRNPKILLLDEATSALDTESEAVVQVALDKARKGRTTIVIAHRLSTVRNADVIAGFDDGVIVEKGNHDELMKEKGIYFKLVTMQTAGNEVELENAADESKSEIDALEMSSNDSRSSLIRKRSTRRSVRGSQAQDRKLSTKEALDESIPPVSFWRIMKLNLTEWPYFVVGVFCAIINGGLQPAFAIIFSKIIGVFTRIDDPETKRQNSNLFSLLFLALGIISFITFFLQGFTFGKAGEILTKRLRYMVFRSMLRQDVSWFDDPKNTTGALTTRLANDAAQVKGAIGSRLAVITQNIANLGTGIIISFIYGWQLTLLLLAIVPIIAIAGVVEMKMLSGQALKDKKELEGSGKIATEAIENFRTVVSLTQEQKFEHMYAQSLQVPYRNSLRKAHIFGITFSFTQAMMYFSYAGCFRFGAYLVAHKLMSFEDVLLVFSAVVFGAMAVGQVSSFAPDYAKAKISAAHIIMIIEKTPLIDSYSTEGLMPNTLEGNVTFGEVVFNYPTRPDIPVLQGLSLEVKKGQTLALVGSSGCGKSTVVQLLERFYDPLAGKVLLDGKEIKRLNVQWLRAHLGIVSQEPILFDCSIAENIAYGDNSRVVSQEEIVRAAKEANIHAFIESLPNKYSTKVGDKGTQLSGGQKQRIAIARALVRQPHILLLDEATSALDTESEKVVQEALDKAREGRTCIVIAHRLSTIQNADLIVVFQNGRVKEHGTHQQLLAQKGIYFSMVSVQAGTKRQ
compound,measurement,setting,value
"5-(4-Chlorophenyl)-6-methyl-4-(2,4,6-trifluorophenyl)pyridazin-3(2H)-one [Compound 6, reference compound]",activity in AcTub assay,[1],essentially inactive
same,AcTub fold-change relative to vehicle control,[1]; compound at 1 μM,1.5 ± 0.8^ns fold-change
"C/C1=C/C[C@@H](/C(C)=C/c2csc(C)n2)OC(=O)C[C@H](O)C(C)(C)C(=O)[C@H](C)[C@@H](O)[C@@H](C)CCC1 [Compound 1, epothilone D]",Pgp transporter inhibition,Pgp transporter,inhibitor of the Pgp transporter
same,elevation of AcTub levels in cells,[2],significant elevation
same,elevation in AcTub levels in brain homogenates,[3],significant elevation
"CNCCCOc1cc(F)c(-c2c(Cl)nc3ncnn3c2N[C@@H](C)C(F)(F)F)c(F)c1 [Compound 2, (S)-5-Chloro-6-(2,6-difluoro-4-(3-(methylamino)propoxy)phenyl)-N-(1,1,1-trifluoropropan-2-yl)[1,2,4]triazolo[1,5-a]pyrimidin-7-amine]",brain penetration / BBB permeability,[4],negligible brain penetration
same,activity against Pgp-expressing cancer cell lines,[5],active
same,effect on Pgp function (calcein-AM transport),human Pgp,did not interfere appreciably with Pgp function
same,"increase of cellular AcTub (words, Figure 2)",[1],significant increase
same,AcTub staining by immunofluorescence,QBI293 cells,large increase in AcTub-positive structures
same,competition for the taxane/epothilone binding site,β-tubulin,not to compete
same,effect on vinblastine binding,β-tubulin,did affect vinblastine binding
"Cc1nnc(Cl)c(-c2c(F)cc(F)cc2F)c1-c1ccc(Cl)s1 [Compound 7, 3-Chloro-5-(5-chlorothiophen-2-yl)-6-methyl-4-(2,4,6-trifluorophenyl)pyridazine, reference compound]",activity in AcTub assay,[1],essentially inactive
"C[C@H](Nc1c(-c2c(F)cc(OCCCN(C)C)cc2F)c(Cl)nc2ncnn12)C(F)(F)F [Compound 9, (S)-5-Chloro-6-(4-(3-(dimethylamino)propoxy)-2,6-difluorophenyl)-N-(1,1,1-trifluoropropan-2-yl)[1,2,4]triazolo[1,5-a]pyrimidin-7-amine]",PD response: AcTub level in brain,[6],significant PD response
same,half-life,[4]; brain,> 2 h
same,half-life,[4]; plasma,> 2 h
same,brain penetration / BBB permeability,[4],relatively limited
same,brain and plasma levels after oral dosing,[7],micromolar levels
same,effect on Pgp function (calcein-AM transport),human Pgp,did not interfere appreciably with Pgp function
same,brain Fu value of 9 relative to 20,[8],~3 fold
same,"increase of cellular AcTub (words, Figure 2)",[1],large increase
same,AcTub fold-change relative to vehicle control (numbers in parentheses),[1]; compound at 0.1 μM,(2.0 ± 1.4) fold-change
"C[C@H](Nc1nc(-c2cnccn2)nc(Cl)c1-c1c(F)cc(F)cc1F)C(F)(F)F [Compound 20, (S)-6-Chloro-2-(pyrazin-2-yl)-5-(2,4,6-trifluorophenyl)-N-(1,1,1-trifluoropropan-2-yl)pyrimidin-4-amine]",PD response: AcTub level in brain,[6],significant PD response
same,brain penetration / BBB permeability,[4],can readily partition across the BBB
same,brain and plasma levels after oral dosing,[7],micromolar levels
same,effect on Pgp function (calcein-AM transport),human Pgp,did not interfere appreciably with Pgp function
same,"increase of cellular AcTub (words, Figure 2)",[1],large increase
"CC(C)Nc1c(-c2c(F)cc(F)cc2F)c(Cl)nc2nccnc12 [Compound 37, 6-Chloro-N-isopropyl-7-(2,4,6-trifluorophenyl)pyrido[2,3-b]pyrazin-8-amine]",activity in AcTub assay,[1],essentially inactive
COc1cc2c(c(OC)c1OC)-c1ccc(OC)c(=O)cc1[C@@H](NC(C)=O)CC2 [colchicine],AcTub staining by immunofluorescence,QBI293 cells,significant loss of AcTub staining
CC(=O)O[C@H]1C(=O)[C@@]2(C)[C@H]([C@H](OC(=O)c3ccccc3)[C@]3(O)C[C@H](OC(=O)[C@H](O)[C@@H](NC(=O)c4ccccc4)c4ccccc4)C(C)=C1C3(C)C)[C@]1(OC(C)=O)CO[C@@H]1C[C@@H]2O [paclitaxel],effect on neurodegenerative phenotype of tau Tg mice,tau transgenic (Tg) mice,improve the neurodegenerative phenotype
"(S)-N-(3-(4-(5-Chloro-7-((1,1,1-trifluoropropan-2-yl)amino)[1,2,4]triazolo[1,5-a]pyrimidin-6-yl)-3,5-difluorophenoxy)propyl)pivalamide [Compound 16]",B/P (brain-to-plasma ratio),[9],0.12 ± 0.03
same,brain concentration,[9],170 ± 10 nM
same,plasma concentration,[9],1500 ± 500 nM
same,AcTub fold-change relative to vehicle control,[1]; compound at 1 μM,2.4 ± 0.9 fold-change
same,AcTub fold-change relative to 0.1 μM 2,"[1]; compound at 1 μM, relative to positive control 0.1 μM 2",0.7 ± 0.1 fold-change
